Each structure is given as a SMILES string. pEC50: −log10 of the molar value. A value given as a limit tells only on which side of the number the result lay.

The values that follow come from ChEMBL document CHEMBL1142195, “A novel nonnucleoside analogue that inhibits human immunodeficiency virus type 1 isolates resistant to current nonnucleoside reverse transcriptase inhibitors” (Antimicrob Agents Chemother, 2007).

Common to all, as to assay type: functional, organism-based
Assay [1] deals with Human immunodeficiency virus 1. Put plainly: Antiviral activity against HIV1 isolate with RT K103N-P225H mutation. The procedure, abridged: (§1)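 VSV-G-pseudotyped pNL4-3.Luc.R−E− molecular clones carrying the RT mutations, single-round infection of HeLa-JC53 cells (15,000/well) at MOI 0.03. Compounds serially diluted 1:4 in DMSO then in phenol red-free DMEM with 2% FBS, final DMSO 0.2%. Incubated 48 h at 37°C, 5% CO2. Luciferase read-out by chemiluminescence gives the EC50. Fold change is relative to wt virus, mean of two tests.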

For assay [2], the system named is Human immunodeficiency virus 1. The assay is described as follows: Antiviral activity against HIV1 isolate with RT G190S mutation. A digest of the protocol: as §1
For assay [3], the system named is Human immunodeficiency virus 1. The assay is described as follows: Antiviral activity against HIV1 isolate with RT K103N mutation. The procedure, abridged:
as §1

For assay [4], the system named is Human immunodeficiency virus 1. The assay is described as follows: Antiviral activity against wild type HIV1.
Assay [5] concerns Human immunodeficiency virus 1. The assay is described as follows: Antiviral activity against HIV1 isolate with RT V106I mutation. A digest of the protocol: as §1
For assay [6], the system named is Human immunodeficiency virus 1. Put plainly: Antiviral activity against HIV1 isolate V106I-Y188L mutant.
For assay [7], the system named is Human immunodeficiency virus 1. Put plainly: Antiviral activity against HIV1 isolate with RT Y181C mutation. The procedure, abridged: as §1
The test system of assay [8] is Human immunodeficiency virus 1. The assay is described as follows: Antiviral activity against HIV1 isolate with RT Y188L mutation. The procedure, abridged: as §1
The subject of assay [9] is Human immunodeficiency virus 1. Put plainly: Antiviral activity against HIV1 isolate with RT A98G mutation. The procedure, abridged: as §1
The test system of assay [10] is Human immunodeficiency virus 1. Put plainly: Antiviral activity against HIV1 isolate with RT K101E mutant. A digest of the protocol: as §1
Assay [11] relates to Human immunodeficiency virus 1. The assay is described as follows: Antiviral activity against HIV1 isolate with RT K103N-F227L mutation. A digest of the protocol: as §1
In assay [12] the test system is Human immunodeficiency virus 1. The assay is described as follows: Antiviral activity against HIV1 isolate with RT K103N-V108I mutation. A digest of the protocol:
as §1

For assay [13], the system named is Human immunodeficiency virus 1. The assay is described as follows: Antiviral activity against HIV1 isolate with RT K103N-V108I-P225H mutation. A digest of the protocol: as §1
Assay [14] deals with Human immunodeficiency virus 1. Put plainly: Antiviral activity against HIV1 isolate with RT K103N-Y181C mutation. The procedure, abridged: as §1
The subject of assay [15] is Human immunodeficiency virus 1. The assay is described as follows: Antiviral activity against HIV1 isolate with RT G190A mutation. A digest of the protocol:
as §1

Assay [16] deals with Human immunodeficiency virus 1. Put plainly: Antiviral activity against HIV1 isolate with RT K103N-Y188L mutation. The procedure, abridged:
as §1

Assay [17] has as its system Human immunodeficiency virus 1. The assay is described as follows: Antiviral activity against HIV1 isolate with RT K103N-V108I-A98G mutation. The procedure, abridged: as §1
For assay [18], the system named is Human immunodeficiency virus 1. The assay is described as follows: Antiviral activity against HIV1 isolate with RT K103N-K101Q-P225H mutation. The procedure, abridged:
as §1

The test system of assay [19] is Human immunodeficiency virus 1. Put plainly: Antiviral activity against HIV1 isolate with RT K103N-L100I mutation. A digest of the protocol:
as §1

Assay [20] has as its system Human immunodeficiency virus 1. The assay is described as follows: Antiviral activity against HIV1 isolate with RT K103N-K101Q mutation. A digest of the protocol:
as §1

One may read the pEC50 as the EC50 on a negative log10 scale, so that one unit is a factor of ten. A low value points to a large EC50. As to `O=C1Nc2ccc(Cl)cc2[C@@](C#CC2CC2)(C(F)(F)F)O1` [EFAVIRENZ], the pEC50 in assay [1] was 7.46; in assay [2], 7.85; in [3], 8.56; in [4], 9.77; in assay [5], 9.57; in assay [6], 6.87. Further, the pEC50 in [7] is 9.48; in assay [8], 7.61; in assay [9] it was 9.19; in [10], 9.13; in assay [11], 8.65; in assay [12], 8.06. The pEC50 in assay [13] was 7.11; in [14], 8.37; in assay [15], 9.32; in [16], less than 5.60; in [17], 7.17; in [18], 7.11. Moreover, the pEC50 in assay [19] was 6.59; in assay [20], 7.90.
